What was measured:
[1] = Solubility in over saturated phosphate buffer assessed per 100 g at pH 7 after 2 mins; format: physicochemical; details: pH 7, 2 min
Outline: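 Over-saturated solution made by tapping a suspension in 50 mM phosphate buffer (pH 7) for 2 min at 295 K. Content was read by UV–vis at 304 nm and converted using an extinction coefficient of 33,913 M-1 cm-1.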

[2] = Aqueous solubility assessed per 100 g in pure water; details: pH 7
[3] = Solubility in phosphate buffer assessed per 100 g at pH 7; format: physicochemical
Outline: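 Excess solid stirred 1 h with pure water or 50 mM phosphate buffer (pH 7; 20 mM NaH2PO4 + 30 mM Na2HPO4) in a sealed dual-wall flask held at 295 K by circulating water. The solid was removed by two 2-min centrifugations. Dissolved content was read by UV–vis at 304 nm and converted using an extinction coefficient of 33,913 M-1 cm-1.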

Albumin [4] = target: T1, Albumin (Homo sapiens, UniProt P02768); experiment: Binding affinity to human serum albumin by fluorescence quenching measurement; format: ADME; details: isolated protein
T1 sequence (P02768 whole entry): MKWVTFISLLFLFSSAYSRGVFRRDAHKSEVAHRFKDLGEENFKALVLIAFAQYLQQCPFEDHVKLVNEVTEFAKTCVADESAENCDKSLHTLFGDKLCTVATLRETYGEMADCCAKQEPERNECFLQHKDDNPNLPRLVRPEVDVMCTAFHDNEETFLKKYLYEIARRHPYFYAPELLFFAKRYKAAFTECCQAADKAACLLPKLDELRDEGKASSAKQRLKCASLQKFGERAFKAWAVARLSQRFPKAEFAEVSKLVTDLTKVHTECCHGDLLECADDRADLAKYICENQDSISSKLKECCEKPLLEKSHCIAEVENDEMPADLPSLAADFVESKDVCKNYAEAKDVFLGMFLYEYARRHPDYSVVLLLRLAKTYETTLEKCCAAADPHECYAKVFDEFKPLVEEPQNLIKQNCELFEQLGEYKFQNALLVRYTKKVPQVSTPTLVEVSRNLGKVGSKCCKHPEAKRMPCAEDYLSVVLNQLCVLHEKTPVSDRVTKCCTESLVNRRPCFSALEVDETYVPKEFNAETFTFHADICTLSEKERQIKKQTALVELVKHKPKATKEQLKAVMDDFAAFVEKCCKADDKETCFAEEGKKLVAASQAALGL
Outline: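 HSA intrinsic (Trp) fluorescence quenching at 298 K in 50 mM phosphate buffer, pH 7. HSA was held at a fixed level while compound amounts were increased. Excitation 280 nm, emission recorded 290–360 nm, intensity taken at 350 nm; samples read 2 min after mixing, with buffer blanks. Ka was obtained by fitting the modified Stern–Volmer equation.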

Albumin [5] = target: T1, Albumin; experiment: Binding affinity to human serum albumin assessed as increase in drug-induced fluorescence at 4 uM by fluorescence enhancing measurement; format: ADME; details: isolated protein
Outline: (§1)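 HSA binding was read as the resveratrol-moiety fluorescence at 388 nm. The compound was fixed at 4 µM in 50 mM phosphate buffer, pH 7, with HSA either fixed at 4 µM or increased from 2 to 16 µM, at 298 K. Solutions were read 2 min after mixing against buffer/HSA blanks. Ka came from a non-linear fit of fluorescence versus [HSA].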

Albumin [6] = target: T1, Albumin; experiment: Binding affinity to human serum albumin at 4 uM by UV-vis measurement; format: ADME
Outline: (§2)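 The compound was held at 4 µM in 50 mM phosphate buffer, pH 7 (20 mM NaH2PO4 and 30 mM Na2HPO4), and HSA was added at increasing concentrations. UV–vis absorbance of the compound was read at 318 nm, 2 min after thorough mixing. Buffers without HSA and with matching HSA levels served as blanks. Each compound solution was used only once.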

Albumin [7] = target: T1, Albumin; experiment: Binding affinity to human serum albumin assessed as decrease in UV absorbance by UV-vis measurement; format: ADME; design: scale not given: the % may be the effect or the level left; details: isolated protein; outline: as §2
Albumin [8] = target: T1, Albumin; experiment: Binding affinity to human serum albumin at 4 uM by fluorescence enhancing measurement; format: ADME; details: isolated protein; outline: as §1

| solubility [1] | solubility [2] | solubility [3] | Ka (Albumin [4]) | Activity (Albumin [5]) | Compound | Kd (Albumin [6]) | Ka (Albumin [6]; human, isolated protein, 4 µM) | Activity (Albumin [7]) | Ka (Albumin [8]) |
| --- | --- | --- | --- | --- | --- | --- | --- | --- | --- |
| 867.8 mg | 80.91 mg | 313.8 mg | 2.95 ×10⁵ /M | 50% | O=C(O)COc1ccc(/C=C/c2cc(O)cc(O)c2)cc1 |  |  |  |  |
|  | 0.032 mg | 0.085 mg | 3.05 ×10⁵ /M |  | COC(=O)CCCCCOc1ccc(/C=C/c2cc(O)cc(O)c2)cc1 |  |  |  |  |
|  | 1.93 mg | 1.4 mg | 1.14 ×10⁵ /M |  | CCOC(=O)COc1ccc(/C=C/c2cc(O)cc(O)c2)cc1 |  |  |  |  |

The remaining lines, values behind:

| Compound | solubility [1] | solubility [2] | solubility [3] | Ka (Albumin [4]) | Activity (Albumin [5]) | Kd (Albumin [6]) | Ka (Albumin [6]; human, isolated protein, 4 µM) | Activity (Albumin [7]) | Ka (Albumin [8]) |
| --- | --- | --- | --- | --- | --- | --- | --- | --- | --- |
| O=C(O)CCCCCOc1ccc(/C=C/c2cc(O)cc(O)c2)cc1 [RESVERATROL HEXANOIC ACID] |  | 4.52 mg | 10.54 mg | 67 ×10⁵ /M |  | 382 nM | 26.2 ×10⁵ /M | 20% | 31.2 ×10⁵ /M |
| Oc1ccc(/C=C/c2cc(O)cc(O)c2)cc1 [RESVERATROL] |  | 3.24 mg | 3.24 mg | 1.64 ×10⁵ /M |  |  |  |  |  |
